Data as given in publication PMC3424550 (Nucleic Acids Research, 2012).

Assays:
[1] = biological target: GMP-extended TEC (TEC17), E. coli RNAP (Escherichia coli, UniProt P0A8T7+P0A8V2); type: binding
E. coli RNAP TEC [2] = biological target: T1, E. coli RNAP TEC (Escherichia coli, UniProt P0A8T7+P0A8V2); assay: Time-resolved nucleotide addition; type: biochemical; details: i − 7 6-MI TECs; 200 µM NTP, 25°C
E. coli RNAP TEC [3] = biological target: T1, E. coli RNAP TEC; assay: PPi release, coupled PPase / MDCC-PBP stopped-flow assay; type: biochemical
TEC = details: absence of the next incoming substrate NTP; cited from earlier work
[4] = biological target: TEC assembled using β′H936A RNAP (Escherichia coli, UniProt P0A8T7+P0A8V2, H936A); assay: Equilibrium TGT titration of extended TECs, β′H936A RNAP; type: binding; details: β′His936 substituted with alanine
Summary of the method: (§1)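 E. coli RNAP TECs (template strand limiting at 1 µM) on a synthetic scaffold, with 6-MI or 2-AP in the template or 2-AP added at the RNA 3′ end. Extended 10 min at 25°C in TB10 (pH 7.5) with 5 µM substrate and 0.2 nM yeast PPase. TGT added afterwards, 5 min more. Emission peaks: 6-MI 420 nm (ex 340), 2-AP 375 nm (ex 330). KTGT from a dissociation-equilibrium fit; errors are SD of best-fit estimates.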

ΔTL RNAP TEC = assay: Equilibrium TGT titration of extended TECs, ΔTL RNAP; type: binding, Escherichia coli; details: AMP-extended TEC, TL domain replaced by a two-alanine linker
Summary of the method: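 Two-alanine-linker ΔTL RNAP TECs (template strand limiting at 1 µM) with a base-analog fluorophore in the template. Extended 1.5 h at 25°C in TB10 (pH 7.5) with 5 µM substrate and 0.2 nM yeast PPase. TGT added post-catalytically for 5 min more. Fluorescence taken at the emission peak: 6-MI 420 nm (ex 340) or 2-AP 375 nm (ex 330). Titration fitted to dissociation-equilibrium equations.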

[5] = biological target: TEC assembled using β′R933A RNAP (Escherichia coli, UniProt P0A8T7+P0A8V2, R933A); assay: Equilibrium TGT titration of extended TECs, β′R933A RNAP; type: binding; details: β′Arg933 substituted with alanine
Summary of the method: as §1

[6] = biological target: TEC assembled with wild-type E. coli RNAP (Escherichia coli, UniProt P0A8T7+P0A8V2); assay: Equilibrium TGT titration of extended TECs, fluorescence of base analogs; type: binding
Summary of the method: as §1

β′N458D TEC = β′N458D TEC (Escherichia coli, UniProt P0A8T7+P0A8V2, N458D); assay: Equilibrium TGT titration of extended TECs, β′N458D RNAP; type: binding; details: AMP-extended β′N458D TEC
Summary of the method: as §1

[7] = biological target: TEC assembled using β′M932A RNAP (Escherichia coli, UniProt P0A8T7+P0A8V2, M932A); assay: Equilibrium TGT titration of extended TECs, β′M932A RNAP; type: binding
Summary of the method: as §1

E. coli RNAP TEC [8] = biological target: T1, E. coli RNAP TEC; type: biochemical; details: time-resolved, saturating TGT (5 µM)
RNAP = details: cited from earlier work

Structure (SMILES): Nc1ccn([C@@H]2O[C@H](COP(=O)(O)CP(=O)(O)OP(=O)(O)O)[C@@H](O)[C@H]2O)c(=O)n1 [CMPcPP, cytidine-5′-[(α,β)-methyleno]triphosphate]
- decrease in fluorescence upon CMPcPP binding to the TEC [1]: ~15%
- effect on fluorescence in the absence of TGT [1]: failed to increase fluorescence
- effect on TGT action ([1]; templated CMPcPP): able to counter the effect of TGT

Structure (SMILES): Nc1nc2c(ncn2[C@@H]2O[C@H](COP(=O)(O)O)[C@@H](O)[C@H]2O)c(=O)[nH]1 [GMP]
- nucleotide addition, half-life (E. coli RNAP TEC [2]): ~0.02 s

Structure (SMILES): O=c1ccn([C@@H]2O[C@H](COP(=O)(O)O)[C@@H](O)[C@H]2O)c(=O)[nH]1 [UMP]
- nucleotide addition, half-life (E. coli RNAP TEC [2]): ~0.02 s

Structure (SMILES): Nc1ccn([C@@H]2O[C@H](COP(=O)(O)O)[C@@H](O)[C@H]2O)c(=O)n1 [CMP]
- nucleotide addition, half-life (E. coli RNAP TEC [2]): ~0.008 s

Structure (SMILES): O=P(O)(O)OP(=O)(O)O [PPi, pyrophosphate]
- PPi to MDCC-PBP·Pi conversion rate (E. coli RNAP TEC [3]; 10 µM PPase): 120 s⁻¹
- rate of PPi release from the TEC (E. coli RNAP TEC [3]; same TEC as Johnson et al., PPase-MDCC-PBP method): 120 s⁻¹
- rate of PPi release from the TEC (TEC): 2.9 s⁻¹

Structure (SMILES): Nc1ncnc2c1ncn2[C@@H]1O[C@H](COP(=O)(O)O)[C@@H](O)[C@H]1O [AMP]
- nucleotide addition, half-life (E. coli RNAP TEC [2]): ~0.02 s

Structure (SMILES): CC(=O)O[C@@H]1[C@H](N)[C@@H](OP(=O)(O)O)[C@@]2(C(=O)O)CS[C@@](O)(C(N)=O)[C@@H]1O2 [TGT, tagetitoxin]
- increase in KTGT relative to wild-type [4]: > 7 fold
- response of TEC to TGT action (ΔTL RNAP TEC): completely resistant
- increase in KTGT relative to wild-type [5]: > 7 fold
- quenching of the fluorescence of 3′ RNA 2-AP by TGT ([6]; 2-AP ribonucleoside monophosphate-extended TEC, wild-type): 2 fold
- increase of apparent TGT binding constant relative to rNMP-extended TECs ([6]; TECs lacking a 2′-OH group at the RNA 3′ end): ~10 fold
- increase in KTGT relative to rNMP-extended TECs ([6]; TECs lacking a 3′ OH group at the RNA 3′ end): approximately 5 fold
- effect on translocation state of extended TECs ([6]; TGT added post-catalytically): quantitatively moves extended TECs into the pre-translocated state
- move into the pre-translocated state at saturating TGT concentrations (β′N458D TEC): ≤ 20%
- quenching of the fluorescence of 3′ RNA 2-AP by TGT ([7]; 2-AP ribonucleoside monophosphate-extended β′M932A TEC): did not quench
- apparent KTGT relative to wild-type TEC ([7]; β′M932A TEC, higher): 5 fold
- effect on forward translocation (E. coli RNAP TEC [8]): does not affect the rate of forward translocation
- effect on pyrophosphorolysis (RNAP): strongly inhibit
